Measurements as given in article PMC4073659 (Journal of Natural Products, 2014).

Assays:
[1] = tested on: delta toxin production (strain AH2759); test: Quorum sensing inhibition observed by delta toxin immunoblot; type: cell-based, Staphylococcus aureus (MRSA); settings: strain AH2759 in TSB; compounds 0.3–400 μM, AIP-2 2–500 nM; spent media
Procedure, shortened: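 Spent media from the agr P3lux reporter cultures: TSB with 10 μg/mL chloramphenicol, 1:500 inoculum, 1% DMSO final, 37 °C with shaking at 250 rpm. Wells were pooled and 0.22 μm filtered, then run on 15% SDS-PAGE and transferred to PVDF (90 min, 160 mA). Blots were blocked overnight at 4 °C in milk/BSA TBST, then probed 1 h at rt with rabbit anti-delta toxin (1:2000) and HRP anti-rabbit (1:10 000).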

[2] = tested on: agr quorum-sensing system (agr P3lux reporter strain AH2759); test: agr P3lux reporter strain assay for quorum sensing inhibition; type: cell-based, Staphylococcus aureus (CA-MRSA strain LAC, USA300); settings: Staphylococcus aureus, read-out: agr P3lux IC50, reporter strain AH2759; cell-density-normalized luminescence; ± standard error from four-parameter logistic fit

| SMILES | suppression of delta toxin production (immunoblot) [1] | IC50 [2] |
| --- | --- | --- |
| CC(=O)C(O)c1cc(O)c2c(c1)C(=O)c1cc(O)cc(O)c1C2=O (centres unmarked) [compound 4] | dose-dependent suppression | – |
| C[C@H](O)Cc1cc(O)c2c(c1)C(=O)c1cc(O)cc(O)c1C2=O [compound 6, (+)-2′S-isorhodoptilometrin] | – | < 10 µM |
| O=C(O)c1cc(O)c2c(c1)C(=O)c1cc(O)c(O)c(O)c1C2=O [compound 1] | dose-dependent suppression | – |
| O=C1c2cc(O)cc(O)c2C(=O)c2c(O)cc(CO)cc21 [compound 3, ω-hydroxyemodin] | dose-dependent suppression | < 10 µM |
